From ChEMBL document CHEMBL1821590, “Novel dihydropyrimidines and its pyrazole derivatives: synthesis and pharmacological screening” (Eur J Med Chem, 2011)
≈ marks a conversion by molar mass, not a printed value.

Tests used:
Format in all cases: functional
[1] = tested on: Pseudomonas aeruginosa; experiment: Antimicrobial activity against Pseudomonas aeruginosa at 25 ug/ml by agar plate diffusion technique; details: read-out: IZ
In short: (§1)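 Agar plate diffusion against E. coli, P. aeruginosa, S. aureus and B. subtilis, with compounds at 25, 50 and 100 µg/mL. Streptomycin as standard.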

[2] = tested on: Pseudomonas aeruginosa; experiment: Antimicrobial activity against Pseudomonas aeruginosa at 50 ug/ml by agar plate diffusion technique; details: read-out: IZ; in short: as §1
[3] = tested on: Escherichia coli; experiment: Antimicrobial activity against Escherichia coli at 100 ug/ml by agar plate diffusion technique; details: read-out: IZ; in short: as §1
[4] = Antioxidant activity assessed as inhibition of lipid peroxidation using egg lecithin liposomes incubated for 1 hr
In short: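 Egg lecithin (3 mg/mL, phosphate buffer pH 7.4) sonicated 10 min to form liposomes. Sample or ascorbic acid (12.5–100 µg/mL) added. Peroxidation induced with FeCl3 and L-ascorbic acid, 1 h at 37 °C. Stopped with HCl/TCA/TBA/BHA, boiled 15 min, centrifuged, supernatant read at 532 nm. Triplicate. % inhibition vs control. IC50 derived.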

[5] = tested on: Metaphire posthuma; experiment: Anthelmintic activity against Pheretima posthuma assessed as time taken for complete parasite paralysis at 0.2% w/v
In short: (§2)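 Earthworms (Pheretima posthuma) exposed to test solutions at 0.1, 0.2 and 0.5% w/v; time in minutes to complete paralysis (worms motionless) recorded. Albendazole as standard. Mean of three determinations ± S.D.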

[6] = tested on: Candida albicans; experiment: Antimicrobial activity against Candida albicans at 100 ug/ml by paper disc method; details: read-out: IZ
In short: (§3)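 Paper disc method against A. niger and C. albicans, with compounds at 25, 50 and 100 µg/mL. Amphotericin-B as standard.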

[7] = tested on: Metaphire posthuma; experiment: Anthelmintic activity against Pheretima posthuma assessed as time taken for complete parasite paralysis at 0.5% w/v; in short: as §2
[8] = tested on: Aspergillus niger; experiment: Antimicrobial activity against Aspergillus niger at 100 ug/ml by paper disc method; details: read-out: IZ; in short: as §3
[9] = tested on: Pseudomonas aeruginosa; experiment: Antimicrobial activity against Pseudomonas aeruginosa at 100 ug/ml by agar plate diffusion technique; details: read-out: IZ; in short: as §1
[10] = tested on: Escherichia coli; experiment: Antimicrobial activity against Escherichia coli at 50 ug/ml by agar plate diffusion technique; details: read-out: IZ; in short: as §1
[11] = tested on: Staphylococcus aureus; experiment: Antimicrobial activity against Staphylococcus aureus at 25 ug/ml by agar plate diffusion technique; details: read-out: IZ; in short: as §1
[12] = tested on: Bacillus subtilis; experiment: Antimicrobial activity against Bacillus subtilis at 100 ug/ml by agar plate diffusion technique; details: read-out: IZ; in short: as §1
[13] = tested on: Staphylococcus aureus; experiment: Antimicrobial activity against Staphylococcus aureus at 50 ug/ml by agar plate diffusion technique; details: read-out: IZ; in short: as §1
[14] = tested on: Staphylococcus aureus; experiment: Antimicrobial activity against Staphylococcus aureus at 100 ug/ml by agar plate diffusion technique; details: read-out: IZ; in short: as §1
[15] = tested on: Bacillus subtilis; experiment: Antimicrobial activity against Bacillus subtilis at 50 ug/ml by agar plate diffusion technique; details: read-out: IZ; in short: as §1
[16] = tested on: Metaphire posthuma; experiment: Anthelmintic activity against Pheretima posthuma assessed as time taken for complete parasite paralysis at 0.1% w/v; in short: as §2
[17] = tested on: Candida albicans; experiment: Antimicrobial activity against Candida albicans at 50 ug/ml by paper disc method; details: read-out: IZ; in short: as §3
[18] = tested on: Aspergillus niger; experiment: Antimicrobial activity against Aspergillus niger at 50 ug/ml by paper disc method; details: read-out: IZ; in short: as §3
[19] = tested on: Escherichia coli; experiment: Antimicrobial activity against Escherichia coli at 25 ug/ml by agar plate diffusion technique; details: read-out: IZ; in short: as §1
[20] = Antioxidant activity assessed as nitric oxide radical scavenging activity after 150 mins
In short: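 10 mM sodium nitroprusside (4 mL), PBS pH 7.4 (1 mL) and sample or ascorbic acid in DMSO (1 mL, 12.5–100 µg/mL), incubated 150 min at 25 °C. Nitrite detected with sulphanilic acid (5 min) then naphthylethylenediamine (30 min, diffused light). Read at […]. Triplicate. % inhibition = [1 − (Vt/Vc)] × 100. IC50 derived from it.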

[21] = tested on: Candida albicans; experiment: Antimicrobial activity against Candida albicans at 25 ug/ml by paper disc method; details: read-out: IZ; in short: as §3
[22] = tested on: Metaphire posthuma; experiment: Anthelmintic activity against Pheretima posthuma assessed as time taken for parasite death at 0.2% w/v
In short: (§4)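 Earthworms (Pheretima posthuma, spelled Perituma posthuma in text) exposed to test compounds at 0.1, 0.2 and 0.5% w/v. Albendazole served as standard, with an untreated control. Paralysis was recorded as the time until worms became motionless, then time to death was recorded, in minutes. Each value is the mean of three determinations with S.D.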

[23] = Antioxidant activity assessed as potassium ferricyanide ion reducing power after 20 mins
In short: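 Oyaizu method. Samples or ascorbic acid in DMF (12.5–100 µg/mL) mixed with 0.2 M phosphate buffer pH 6.6 and 1% potassium ferricyanide, 20 min at 50 °C. 10% TCA added, centrifuged. Supernatant mixed with water and 0.1% FeCl3, read at 700 nm. % = [(Vt/Vc) − 1] × 100. IC50 derived.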

[24] = tested on: Metaphire posthuma; experiment: Anthelmintic activity against Pheretima posthuma assessed as time taken for parasite death at 0.1% w/v; in short: as §4
[25] = Antioxidant activity assessed as hydrogen peroxide scavenging activity after 10 mins
In short: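 H2O2 (20 mM) in PBS pH 7.4. 1 mL of sample or ascorbic acid in methanol (12.5–100 µg/mL) added to 2 mL H2O2 solution. A230 read after 10 min. % inhibition = [1 − (Vt/Vc)] × 100. Triplicate, averaged. IC50 derived from % inhibition across concentrations.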

[26] = tested on: Metaphire posthuma; experiment: Anthelmintic activity against Pheretima posthuma assessed as time taken for parasite death at 0.5% w/v; in short: as §4
[27] = Antiinflammatory activity assessed as inhibition of albumin denaturation at 100 ug/ml by UV-visible spectrophotometry
In short: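 Compounds dissolved in minimal DMF, diluted in PBS pH 7.4 (final DMF <2.5%). 1 mL test solution (100 µg/mL) plus 1 mL 1% albumin in PBS, 15 min at 27 ± 1 °C, then heated 10 min at 60 ± 1 °C. After cooling, turbidity read at 660 nm. % inhibition = [(Vt/Vc) − 1] × 100 against a no-drug control. Triplicate, averaged. Diclofenac standard.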

[28] = tested on: Aspergillus niger; experiment: Antimicrobial activity against Aspergillus niger at 25 ug/ml by paper disc method; details: read-out: IZ; in short: as §3
[29] = tested on: Bacillus subtilis; experiment: Antimicrobial activity against Bacillus subtilis at 25 ug/ml by agar plate diffusion technique; details: read-out: IZ; in short: as §1

SMILES	zone of inhibition at 25 µg/mL [1]	zone of inhibition at 50 µg/mL [2]	zone of inhibition at 100 µg/mL [3]	IC50 [4]	Time [5]	zone of inhibition at 100 µg/mL [6]	Time [7]	zone of inhibition at 100 µg/mL [8]	zone of inhibition at 100 µg/mL [9]	zone of inhibition at 50 µg/mL [10]	zone of inhibition at 25 µg/mL [11]	zone of inhibition at 100 µg/mL [12]	zone of inhibition at 50 µg/mL [13]	zone of inhibition at 100 µg/mL [14]	zone of inhibition at 50 µg/mL [15]	Time [16]	zone of inhibition at 50 µg/mL [17]	zone of inhibition at 50 µg/mL [18]	zone of inhibition at 25 µg/mL [19]	IC50 [20]	further results
Cn1c(NN)nc(-c2ccc(Cl)cc2)c(C#N)c1=O	7.64 mm	10.2 mm	12.4 mm	46 µg/mL (≈ 167 µM)	40.13 min	17.3 mm	37.67 min	21.4 mm	14.9 mm	10.9 mm	11.2 mm	24.1 mm	15.5 mm	20.6 mm	16 mm	42.1 min	15.7 mm	16.8 mm	8.18 mm	59 µg/mL (≈ 214 µM)	zone of inhibition at 25 µg/mL [21]: 12.8 mm; Time [22]: 46.45 min; IC50 [23]: 44 µg/mL (≈ 160 µM); Time [24]: 58.3 min; IC50 [25]: 41 µg/mL (≈ 149 µM); Time [26]: 42.54 min; inhibition [27]: 61.2%; zone of inhibition at 25 µg/mL [28]: 14.6 mm; zone of inhibition at 25 µg/mL [29]: 10.2 mm
CCOC(=O)c1cnn(-c2nc(-c3ccccc3F)c(C#N)c(=O)n2C)c1N	12.7 mm	16.1 mm	27.5 mm	94 µg/mL (≈ 246 µM)	68.48 min	21.2 mm	48.38 min	21.2 mm	26.2 mm	22.3 mm	15.8 mm	28 mm	20.8 mm	26.7 mm	19.3 mm	70.67 min	15.2 mm	14.1 mm	15.1 mm	87 µg/mL (≈ 228 µM)	zone of inhibition at 25 µg/mL [21]: 12 mm; Time [22]: 80.74 min; IC50 [23]: 69 µg/mL (≈ 180 µM); Time [24]: 88.45 min; IC50 [25]: 86 µg/mL (≈ 225 µM); Time [26]: 60.77 min; inhibition [27]: 48.9%; zone of inhibition at 25 µg/mL [28]: 11.9 mm; zone of inhibition at 25 µg/mL [29]: 14.8 mm
COc1ccc(-c2nc(SC)n(C)c(=O)c2C#N)cc1	6.19 mm	8.84 mm	8.79 mm	53 µg/mL (≈ 184 µM)	46.56 min	19.8 mm	42.65 min	18 mm	9.17 mm	7.19 mm	8.76 mm	19.1 mm	12.8 mm	14.8 mm	13.1 mm	54.56 min	11.2 mm	12 mm	5.08 mm	73 µg/mL (≈ 254 µM)	zone of inhibition at 25 µg/mL [21]: 9.33 mm; Time [22]: 72.67 min; IC50 [23]: 58 µg/mL (≈ 202 µM); Time [24]: 78.22 min; IC50 [25]: 48 µg/mL (≈ 167 µM); Time [26]: 62.21 min; inhibition [27]: 21.3%; zone of inhibition at 25 µg/mL [28]: 11.6 mm; zone of inhibition at 25 µg/mL [29]: 11.7 mm
CCOC(=O)c1cnn(-c2nc(-c3ccccc3Cl)c(C#N)c(=O)n2C)c1N	12.2 mm	16.3 mm	26.9 mm	102 µg/mL (≈ 256 µM)	42.05 min	20.2 mm	46.18 min	22.4 mm	23.9 mm	20.5 mm	14.6 mm	26.2 mm	18.3 mm	24.3 mm	17.2 mm	58.08 min	14.9 mm	15.1 mm	13.2 mm	93 µg/mL (≈ 233 µM)	zone of inhibition at 25 µg/mL [21]: 11.5 mm; Time [22]: 57.5 min; IC50 [23]: 78 µg/mL (≈ 196 µM); Time [24]: 72.26 min; IC50 [25]: 98 µg/mL (≈ 246 µM); Time [26]: 51.7 min; inhibition [27]: 74.2%; zone of inhibition at 25 µg/mL [28]: 12.2 mm; zone of inhibition at 25 µg/mL [29]: 13.4 mm
Cn1c(NN)nc(-c2ccccc2O)c(C#N)c1=O	7.27 mm	9.17 mm	11.2 mm	34 µg/mL (≈ 132 µM)	33.85 min	17.7 mm	30.13 min	16.5 mm	13 mm	9.58 mm	10.6 mm	22.2 mm	12.2 mm	17.7 mm	13.8 mm	35.42 min	12.5 mm	10.6 mm	8.39 mm	46 µg/mL (≈ 179 µM)	zone of inhibition at 25 µg/mL [21]: 9.62 mm; Time [22]: 37.1 min; IC50 [23]: 38 µg/mL (≈ 148 µM); Time [24]: 50.13 min; IC50 [25]: 30 µg/mL (≈ 117 µM); Time [26]: 44.1 min; inhibition [27]: 34.4%; zone of inhibition at 25 µg/mL [28]: 8.24 mm; zone of inhibition at 25 µg/mL [29]: 9.81 mm
Cn1c(NN)nc(-c2ccccc2Cl)c(C#N)c1=O	8.41 mm	12.7 mm	13.1 mm	57 µg/mL (≈ 207 µM)	52.38 min	21.4 mm	45.38 min	19.4 mm	15.4 mm	10.1 mm	12.8 mm	22.7 mm	15.9 mm	19.3 mm	15.1 mm	50.65 min	17.9 mm	14 mm	9.26 mm	62 µg/mL (≈ 225 µM)	zone of inhibition at 25 µg/mL [21]: 13.4 mm; Time [22]: 66.37 min; IC50 [23]: 58 µg/mL (≈ 210 µM); Time [24]: 67.33 min; IC50 [25]: 46 µg/mL (≈ 167 µM); Time [26]: 60.86 min; inhibition [27]: 53.5%; zone of inhibition at 25 µg/mL [28]: 11.2 mm; zone of inhibition at 25 µg/mL [29]: 11.1 mm
